Measured values from publication PMC9643279 (Acta Pharmaceutica Sinica. B, 2022).

Assays:
[1] = system: LPS-induced IL-1β, IL-6, TNFα; details: cited from earlier work; for pro-inflammatory cytokine production: PKM2-targeted compounds
PGK1 [2] = target: T1, PGK1 (Homo sapiens, UniProt P00558); assay: Protein thermal shift assay; type: binding; details: Figs. S1I-J
T1 sequence (P00558 1-417): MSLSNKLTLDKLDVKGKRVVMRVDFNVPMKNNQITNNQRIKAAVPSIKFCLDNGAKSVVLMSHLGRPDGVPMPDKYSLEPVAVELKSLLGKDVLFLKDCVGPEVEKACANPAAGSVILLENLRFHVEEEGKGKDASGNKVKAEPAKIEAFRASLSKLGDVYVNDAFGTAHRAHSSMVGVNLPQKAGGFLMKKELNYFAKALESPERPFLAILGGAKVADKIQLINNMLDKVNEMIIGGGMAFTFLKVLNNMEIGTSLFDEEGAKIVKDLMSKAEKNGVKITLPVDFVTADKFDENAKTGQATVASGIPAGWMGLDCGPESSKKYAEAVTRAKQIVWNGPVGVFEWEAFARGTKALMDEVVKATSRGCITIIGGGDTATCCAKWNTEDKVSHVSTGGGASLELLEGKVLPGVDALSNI
How it was run: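 Recombinant PGK1 at 3 μmol/L was mixed with 5× SYPRO Orange and test compound or DMSO in 20 μL of 50 mmol/L HEPES pH 7.4, 150 mmol/L NaCl, 1 mmol/L DTT. Fluorescence was followed during thermal melting in a real-time PCR instrument, and Tm was derived with the instrument's thermal-shift software.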

PGK1 [3] = target: T1, PGK1; assay: PGK1 and GAPDH coupled enzyme assay, IC50 determination; type: biochemical
How it was run: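 His-tagged PGK1 was expressed from pET28a in E. coli BL21(DE3) pLysS (0.4 mmol/L IPTG, 3 h) and nickel-purified. PGK1 at 0.4 nmol/L was preincubated with test compound (DMSO, various concentrations) for 10 min at room temperature with shaking. OD340 was read every 15 s for 15 min at 37 °C; V0 came from the first 3 min, and inhibition was expressed as % of the DMSO V0.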

PGK1 [4] = target: T1, PGK1; assay: Steady-state kinetic assay in the presence of gradient compound concentrations; type: biochemical
PGK1 [5] = details: read-out: IC50 (reported); reported as a PGK1 inhibitor; cited from earlier work

SMILES: OCC1OC(O)CC(O)C1O (stereo not shown) [Compound 2-DG]
- LPS-induced IL-1β ([1]; previous studies): blocks
- transcription of IL-6 and TNFα ([1]; previous studies): unaffected

SMILES: Nc1cccc(S(=O)(=O)N2CCCN(S(=O)(=O)c3ccc4c(c3)OCCO4)CC2)c1 [DASA-58]
- pro-inflammatory cytokine production [1]: only inhibit IL-1β production

SMILES: CCOC(=O)c1nc2cc(Cl)c(Cl)cc2nc1N1CCCN(C(=O)CC)CC1 [LTP-10, ethyl 6,7-dichloro-3-(4-propionyl-1,4-diazepan-1-yl)quinoxaline-2-carboxylate]
- PGK1 thermal stability (PGK1 [2]): stabilized
- IC50 (PGK1 [3]): 2.3 µM
- Ki (PGK1 [4]; Ki, ATP competitive, varying ATP, saturating 3-PG, competitive model): 2590 ± 10 nM
- mode of inhibition versus ATP (PGK1 [4]; Km of ATP increases, Vmax unchanged): ATP competitive inhibitor
- mode of inhibition versus 3-PG (PGK1 [4]; Vmax decreases, Km of 3-PG unchanged): noncompetitive inhibition

SMILES: CN(C)C(=O)CCSC(SCCC(=O)O)c1cccc(/C=C/c2ccc3ccc(Cl)cc3n2)c1 (stereo not shown) [MK-571]
- IC50 (PGK1 [3]): 25.2 µM

SMILES: Cn1c2cc([S+](C)[O-])sc2c2cnn(Cc3cccc(N)c3)c(=O)c21 (stereo not shown) [TEPP-46]
- pro-inflammatory cytokine production [1]: only inhibit IL-1β production

SMILES: c1cc(-c2cnn3cc(-c4ccc(OCCN5CCCCC5)cc4)cnc23)ccn1 [dorsomorphin]
- IC50 (PGK1 [3]): 6.72 µM

SMILES: CC(C)[C@H](CO)Nc1nc(Nc2cccc(Cl)c2)c2ncn(C(C)C)c2n1 [purvalanol A]
- IC50 (PGK1 [3]): 1.96 µM
- IC50 (PGK1 [5]): 2500 nM
